Assay outcomes (PubChem BioAssay)
In the library only some 8.2% were active in any assay of this set; here they are far more common.
SF-1 act – SF-1 (human) activation | Q13285 | hit rate 1.9% among 65,000 | CHO-K1 Gal4-SF-1 LBD luciferase reporter; % increase over DMSO SF-1-specific signal | activation, % at 10 µM;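 active = activation above the mean activation of all tested compounds plus 3 SD, cut at about 50% in these data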
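Assay system: CHO-K1 cells co-transfected with Gal4 DBD–human SF-1 LBD, 5xGal4 luciferase reporter; doses: 10 µM only; incubation: 20 h compound exposure at 37 °C after 1 h cell settling; signal: luciferase light emission; evaluation: percent activation versus DMSO; repeats: one test per compound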
RORa activator – activators of human nuclear receptor RORA | hit rate 1.5% among 65,000 | activation, % at 10 µM | CHO-K1 Gal4-RORA LBD luciferase reporter, luminescence; percent increase over mock-subtracted basal signal | AID 560 | P35398;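 active = activation above the mean of all tested compounds plus 3 SD, cut at about 49% in these data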;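 note: 0% = DMSO-treated RORA cells and 100% = added signal equal to DMSO minus mock-transfected cells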
HePTP inh – blocks human HePTP tyrosine phosphatase | P35236 | recombinant HePTP phosphatase activity, OD absorbance | inhibition, % at 20 µM | hit rate 0.64% among 110,000 | AID 521; in the data active = inhibition above about 50%;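 note: plate controls were vehicle for no effect and reference inhibitor for full effect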
D1 allo mod – allosteric modulators of human D1 dopamine receptor. B-score at 10 µM. hit rate 5.9% among 58,000. AID 641. HEK293 D1, CRE-luciferase, dopamine EC30 potentiation; actives deviate in either direction. P21728;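 active = luminescence count or its row- and column-corrected plate score outside the 99.7% band of the plate's sample wells, on either side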
Target sequence (P21728 whole entry, looked up): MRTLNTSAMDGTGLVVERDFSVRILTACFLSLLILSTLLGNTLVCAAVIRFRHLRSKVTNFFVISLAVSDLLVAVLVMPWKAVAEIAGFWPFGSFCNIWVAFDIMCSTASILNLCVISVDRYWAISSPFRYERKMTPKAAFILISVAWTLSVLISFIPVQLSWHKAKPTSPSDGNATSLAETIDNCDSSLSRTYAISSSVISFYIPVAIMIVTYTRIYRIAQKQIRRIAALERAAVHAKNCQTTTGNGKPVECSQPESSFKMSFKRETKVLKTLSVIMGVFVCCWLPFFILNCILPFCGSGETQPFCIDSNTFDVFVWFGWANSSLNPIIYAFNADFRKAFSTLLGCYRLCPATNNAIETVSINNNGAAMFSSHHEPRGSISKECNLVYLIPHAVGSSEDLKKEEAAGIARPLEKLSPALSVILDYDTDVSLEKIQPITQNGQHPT
M1 ag – M1 muscarinic receptor agonism; B-score at 10 µM; hit rate 3% among 64,000; CHO-M1 cells, Fluo-4 calcium fluorescence, agonist mode; stronger effect = higher value;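 active = fluorescence rise, raw or as B-score row- and column-corrected plate score, outside the 99.7% band of its plate's samples, either direction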
M1 antag – blocks the rat M1 muscarinic receptor response to acetylcholine | B-score at 10 µM | hit rate 3.4% among 64,000 | AID 628 | CHO-M1 cells, Fluo-4 calcium, ACh EC80 antagonist mode; stronger effect = lower value | P08482;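 active = calcium fluorescence response, raw or row-and-column corrected B-score, differing from the plate sample mean either way at a set confidence level, mostly lower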
Active calls of the source: *; . = no result given.

SMILES | SF-1 act | RORa activator | HePTP inh | D1 allo mod | M1 ag | M1 antag
C=CCn1c(C)cc(C(=O)COc2ncnc3sccc23)c1C | -17.9 | -35.6 | 4.8 | -4.47* | -0.153 | 0.4
O=C(Nc1ccncc1)c1ccc(NC(=O)c2ccco2)cc1 | . | . | 11.8 | . | . | .
O=c1ccc(Br)c[nH]1 | -9.3 | 6.0 | -10.6 | . | -0.699 | -1.54
Cc1ccc(C2=N/C(=C/N3CCOCC3)C(=O)O2)cc1 | 54.8* | 33.7 | 9.6 | -0.0336 | -0.279 | 0.016
CCCCCOc1ccc(CN2CCOCC2)cc1Cl | 61.3* | 39.9 | -7.8 | -1.69 | 0.324 | 0.00084
CN(C)c1ccc(-c2nc3ccccc3n2C)cc1 | -58.9 | -62.2 | 2.1 | -5.12* | -0.0365 | -0.0524
CCCCOc1ccc(-c2nnn(C(C)(C)C(=O)OC)n2)cc1 | 33.7 | 22.7 | -8.6 | -1.14 | 0.297 | 1.55*
CCOc1ccc(Br)cc1C1NC(=O)c2c(sc3c2CCN(C)C3)N1 (stereo not given) | -7.0 | 0.1 | -0.6 | -4.6* | -0.413 | 1.8
CCOC(=O)N1CCN(C(=O)Cc2ccc(Cl)cc2)CC1 | -1.2 | 11.2 | 9.6 | -0.192 | 0.262 | -0.511
CCn1c(SCC(=O)N2CCCc3ccccc32)nc2cccnc21 | -16.0 | -0.3 | 0.6 | -0.585 | -1.3 | -0.264
Cc1ccc(-c2cc(C(=O)NC3=NCCS3)c3cc(Br)ccc3n2)o1 | 1.6 | 10.2 | 15.9 | -1.07 | 1.78 | 0.00467
Nc1nc(-c2ccccc2)cc(C(F)(F)F)n1 | 13.9 | -13.1 | 3.5 | 27.4* | 1.2 | -0.0698
CCc1ccc(CC)c(S(=O)(=O)Nc2ccc(C(=O)O)c(O)c2)c1 | 23.6 | -11.9 | -8.1 | -0.369 | 0.297 | 0.525
O=C(Nc1nc2cc3c(cc2s1)OCO3)C1=COCCO1 | -62.2 | -68.2 | 5.6 | -8.33* | -0.25 | -0.616
Clc1ccc2nc(CSc3nc4ccccc4o3)cn2c1 | 50.2* | 13.3 | -5.0 | . | 0.569 | 0.836
O=c1oc2ccccc2n1CSc1nc2ccccc2s1 | 52.1* | 66.1* | -9.9 | 2.06 | 0.113 | -0.107
Cc1ccc(C)n1-c1ccc(O)c(C(=O)O)c1 | . | . | 104.0* | . | . | .
CCOc1ccc(C(=O)Nc2ccc(-c3nc4ccccc4o3)c(O)c2)cc1[N+](=O)[O-] | . | . | 103.6* | . | . | .
Cc1[nH]nc2c1C(c1ccc(Cl)cc1)C(C#N)=C(N)O2 (stereo not given) | 14.2 | -1.8 | 8.1 | -0.514 | 0.00134 | 1.03
O=C(NC1CCCCC1)N1CCCC(c2nc3ccccc3[nH]2)C1 (stereo not given) | -6.2 | -9.8 | 6.7 | 0.108 | 0.362 | -0.145
CSc1ccc(CN2CCC(O)CC2)cc1 | . | . | 1.2 | 0.00139 | 0.0573 | 0.384
O=C(Nc1nc2ccccc2s1)c1ccncc1 | . | . | -2.8 | . | . | .
CC(C)Oc1ccc(NC(=O)Oc2ccccc2)cc1 | 52.1* | 39.4 | 4.7 | -2.64 | -1.22 | 0.0383
COc1ccc(C(=O)CSc2nnnn2Cc2ccccc2)cc1 | 5.7 | 6.2 | 4.5 | 0.922 | -0.167 | -0.207
Cc1sc(NC(=O)c2cccs2)c(C(N)=O)c1C | 50.8* | 44.8 | -3.2 | . | 0.504 | 0.00592
SMILES | SF-1 act | RORa activator | HePTP inh | D1 allo mod | M1 ag | M1 antag
CN1CCN(C(=O)c2cc(-c3ccccc3)on2)CC1 | 19.5 | 11.7 | -0.3 | -0.0574 | 0 | 0.025
O=C(NC1CCCCC1)c1cc2nc(-c3ccco3)cc(C(F)(F)F)n2n1 | 10.6 | 15.9 | 4.9 | 0.675 | -0.944 | -0.00599
CCC1=NN2C(=N)/C(=C/c3ccc(-c4cccc([N+](=O)[O-])c4)o3)C(=O)N=C2S1 | . | . | 0.3 | . | . | .
Cc1c(C(=O)NCc2ccc3c(c2)OCO3)oc2ccc(S(=O)(=O)N3CCCC3)cc12 | 1.1 | 31.1 | -8.2 | . | -0.249 | 0.508
O=S1(=O)C=C(Sc2nnc(-c3ccccc3)o2)c2ccccc21 | -65.5 | -80.2 | 5.3 | -2.92* | -0.231 | 0.359
CCOC(=O)C1Cc2cc3c(cc2C1=O)CC(C(=O)OCC)C3=O (stereo not given) | 18.3 | -10.3 | 5.6 | 0.316 | -1.33 | 0.497
CCOC(=O)Cn1c(=NC(=O)CSC(C)=O)sc2ccccc21 | -32.5 | -11.2 | -3.4 | . | -0.043 | 0.0637
CCOC(=O)c1c(C)[nH]c(C(=O)CSc2ccccc2)c1C | 12.1 | -20.8 | 12.0 | -2.85* | -1.96 | -0.167
Cc1ccc2c(Cl)c(C(=O)Nc3nncs3)sc2c1 | . | . | 1.6 | . | . | .
c1c2c(cc3sc(N4CCCCC4)nc13)OCO2 | -8.1 | -44.5 | 6.8 | -1.37 | 2 | 0.379
CCOC(=O)c1[nH]c(C)c(C(=O)Nc2ccccc2C)c1C | 26.1 | 80.6* | 17.2 | -0.081 | 0.0427 | 0.256
CCOc1ccccc1NC(=O)Cn1nnc(C(=O)Nc2ccc(C)cc2)c1N | -21.6 | 24.7 | 2.6 | -5.26* | 0.99 | -0.509
CCOC(=O)c1cnc2cc3c(cn2c1=O)CCCC3 | 86.5* | 26.8 | 10.7 | 0.659 | -0.174 | 0.687
COc1ccccc1Nc1ncc(-c2cccs2)s1 | 94.7* | 34.0 | 1.8 | . | 1.03 | -0.493
COC(=O)c1c(NC(=O)CN2CCN(C(=O)c3ccco3)CC2)c2cc(C)ccc2n1C | -10.9 | -2.8 | 8.5 | -2.8* | 1.09 | 0.553
CCNC(=O)NC(=O)COc1ccccc1C#N | 54.4* | 18.7 | 3.7 | -0.957 | 0.222 | -0.393
CSc1nnc2c3c4c(sc3c(=O)n(-c3ccccc3)n12)CC(C)(C)OC4 | -9.0 | -12.7 | 8.1 | 5.87* | 0.83 | 0.0489
N#Cc1c(N)sc2c1CCN(Cc1ccccc1)C2 | . | . | 13.2 | . | . | .
CCOc1ccc(NC(=O)c2ccco2)cc1 | -16.9 | 8.2 | -2.6 | -4.84* | 0.00845 | 0.143
Cc1nc2ccccc2c2oc(C(=O)N3CCc4ccccc4C3)cc12 | 8.1 | 18.9 | 8.7 | -0.061 | 6.03* | 0.725
COCCCn1c(SCC(=O)N(C)C)nnc1-c1ccccc1 | 8.3 | -2.1 | 7.4 | 0.0178 | 0.0965 | 0.255
CS(=O)(=O)c1ccc2nc(NC(=O)c3ccc([N+](=O)[O-])cc3)sc2c1 | . | . | -6.9 | . | . | .
Cc1cc(C)n(-c2ccc(C(=O)NC3=NCCS3)cc2)n1 | 33.2 | 51.4* | -2.5 | -0.382 | -0.462 | -1.05
COCCNC(=O)c1cc2sc3ccccc3c2s1 | 50.5* | 61.1* | 7.4 | -1.38 | -0.403 | -0.759
COC(=O)c1cccc(NC(=O)c2cc3sccc3n2C)c1 | 67.0* | 44.8 | 2.3 | -1.29 | 1.69 | 0.0971
SMILES | SF-1 act | RORa activator | HePTP inh | D1 allo mod | M1 ag | M1 antag
CCCN1Cc2cccc(C(=O)Nc3cc(OC)cc(OC)c3)c2C1=O | -3.8 | -14.6 | -2.6 | 0.0255 | 0.276 | 0.0623
c1ccc(CNc2ncnc3c2cnn3-c2ccccc2)cc1 | 77.3* | 91.0* | 7.5 | -0.563 | -0.324 | 0.118
Cc1c(N=Cc2ccco2)c(=O)n(-c2ccccc2)n1C | 5.3 | -3.0 | 7.1 | -0.3 | . | .
Cc1cc(-c2ccccc2)nc2cc(C(=O)Nc3ccc(Cl)cc3)nn12 | . | . | 7.9 | . | . | .
Cc1ccccc1Cn1cc(S(=O)(=O)CC(=O)N2CCCCC2)c2ccccc21 | -10.7 | 7.6 | . | -0.899 | -0.31 | 0.0552
N#CCCN(C(=O)CSc1ccc2c(c1)OCCO2)c1ccccc1 | 16.3 | 6.5 | 7.4 | 0.128 | 0.835 | -0.161
COc1ccc(/C(O)=C2\C(=O)C(=O)N(CCc3ccccc3)C2c2ccc(F)cc2)cc1 (stereo not given) | . | . | -2.3 | . | . | .
CCOC(=O)C1CCCN(C(=O)C2CC(=O)N(c3ccc(C)cc3)C2)C1 (stereo not given) | -16.0 | -7.0 | 10.7 | -0.559 | 0 | 0.728
COc1ccccc1C1C=C(c2ccccc2)Nc2nnnn21 (stereo not given) | 17.3 | 14.7 | -0.9 | . | . | .
C=CCc1ccccc1OCC(CN1CCCCC1)OC(C)=O (stereo not given) | 4.3 | -8.4 | -6.4 | -4.5* | -1.08 | 1.31
Cc1cccc(-n2c(N)cc(=O)nc2SCC(=O)NC2CCCCC2)c1 | -17.7 | -17.7 | 0.3 | -0.0369 | 0.662 | -0.031
